Laboratory results reported in ChEMBL document CHEMBL5108039, “Piperazine tethered bergenin heterocyclic hybrids: design, synthesis, anticancer activity, and molecular docking studies” (RSC Med Chem, 2022).
Active and inactive are the calls of the source. The calls are words filed in the database; no cut-off is given here.

Tests used:
[1] = test system: HCT-15; experiment: Cytotoxicity against human HCT-15 cells assessed as cell growth inhibition; assay type: functional, cell-based
Procedure, shortened: (§1)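 Compounds were dissolved in sterile DMSO as 10 mg ml−1 stocks and tested for in vitro growth inhibition of human cancer cell lines. Doxorubicin was the standard drug and DMSO (0.01%) the vehicle control. IC50 values are reported as means.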

[2] = test system: CAL-27; experiment: Cytotoxicity against human CAL-27 cells assessed as cell growth inhibition; assay type: functional, cell-based; procedure, shortened: as §1
[3] = test system: SCC-9; experiment: Cytotoxicity against human SCC-9 cells assessed as cell growth inhibition; assay type: functional, cell-based; procedure, shortened: as §1
[4] = test system: A549; experiment: Cytotoxicity against human A549 cells assessed as cell growth inhibition; assay type: functional, cell-based
Procedure, shortened: (§2)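 Compounds were dissolved in sterile DMSO as 10 mg ml−1 stocks and tested in vitro for cytotoxicity in a cell-line panel, with DMSO (0.01%) as vehicle control and doxorubicin as standard. Mean IC50 values were reported, and the normal lung epithelial cells were tested up to 100 μM.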

[5] = test system: MCF7; experiment: Cytotoxicity against human MCF7 cells assessed as cell growth inhibition; assay type: functional, cell-based; procedure, shortened: as §1
[6] = Cytotoxicity against human BEAS-2B cells assessed as cell growth inhibition; assay type: toxicity, cell-based; procedure, shortened: as §2
[7] = test system: CAL-27; experiment: Cell cycle arrest in human CAL-27 cells assessed as accumulation at G0/G1 phase at 21 uM incubated for 24 hrs by flow cytometry (reference value: 77.6 %); assay type: functional
[8] = test system: CAL-27; experiment: Cell cycle arrest in human CAL-27 cells assessed as accumulation at G0/G1 phase at 42 uM incubated for 24 hrs by flow cytometry (reference value: 77.6 %); assay type: functional
[9] = test system: CAL-27; experiment: Cell cycle arrest in human CAL-27 cells assessed as accumulation at S phase at 21 uM incubated for 24 hrs by flow cytometry (reference value: 3.6 %); assay type: functional
[10] = test system: CAL-27; experiment: Cell cycle arrest in human CAL-27 cells assessed as accumulation at S phase at 42 uM incubated for 24 hrs by flow cytometry (reference value: 3.6 %); assay type: functional
[11] = test system: CAL-27; experiment: Cell cycle arrest in human CAL-27 cells assessed as accumulation at G2/M phase at 21 uM incubated for 24 hrs by flow cytometry (reference value: 11.9 %); assay type: functional
[12] = test system: CAL-27; experiment: Cell cycle arrest in human CAL-27 cells assessed as accumulation at G2/M phase at 42 uM incubated for 24 hrs by flow cytometry (reference value: 11.9 %); assay type: functional
[13] = test system: CAL-27; experiment: Induction of apoptosis in human CAL-27 cells assessed as live cells at 21 uM incubated for 24 hrs by Annexin V-FITC/PI staining based flow cytometric analysis (reference value: 99.8 %); assay type: functional
Procedure, shortened: (§3)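 CAL27 cells were treated with vehicle, doxorubicin or test compounds at 10–63 μM, and apoptosis was assessed by annexin V–FITC/PI staining with flow cytometry. Cells were scored as live, early apoptotic, late apoptotic or necrotic. The vehicle was DMSO (0.01%).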

[14] = test system: CAL-27; experiment: Induction of apoptosis in human CAL-27 cells assessed as early apoptotic cells at 21 uM incubated for 24 hrs by Annexin V-FITC/PI staining based flow cytometric analysis (reference value: 0.1 %); assay type: functional; procedure, shortened: as §3
[15] = test system: CAL-27; experiment: Induction of apoptosis in human CAL-27 cells assessed as late apoptotic cells at 21 uM incubated for 24 hrs by Annexin V-FITC/PI staining based flow cytometric analysis (reference value: 0.1 %); assay type: functional; procedure, shortened: as §3
[16] = test system: CAL-27; experiment: Induction of apoptosis in human CAL-27 cells assessed as necrotic cells at 21 uM incubated for 24 hrs by Annexin V-FITC/PI staining based flow cytometric analysis (reference value: 0.0 %); assay type: functional
[17] = test system: CAL-27; experiment: Induction of apoptosis in human CAL-27 cells assessed as live cells at 42 uM incubated for 24 hrs by Annexin V-FITC/PI staining based flow cytometric analysis (reference value: 99.8 %); assay type: functional; procedure, shortened: as §3
[18] = test system: CAL-27; experiment: Induction of apoptosis in human CAL-27 cells assessed as early apoptotic cells at 42 uM incubated for 24 hrs by Annexin V-FITC/PI staining based flow cytometric analysis (reference value: 0.1 %); assay type: functional; procedure, shortened: as §3
[19] = test system: CAL-27; experiment: Induction of apoptosis in human CAL-27 cells assessed as late apoptotic cells at 42 uM incubated for 24 hrs by Annexin V-FITC/PI staining based flow cytometric analysis (reference value: 0.1 %); assay type: functional; settings: in the assay text read “early apoptotic cells” for “late apoptotic cells”; procedure, shortened: as §3
[20] = test system: CAL-27; experiment: Induction of apoptosis in human CAL-27 cells assessed as necrotic cells at 42 uM incubated for 24 hrs by Annexin V-FITC/PI staining based flow cytometric analysis (reference value: 0.0 %); assay type: functional
[21] = test system: CAL-27; experiment: Induction of apoptosis in human CAL-27 cells assessed as downregulation of vimentin gene expression at 21 uM by qRT-PCR analysis; assay type: functional, cell-based
Procedure, shortened: (§4)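 CAL27 cells were treated with test compounds at several concentrations. Relative expression of vimentin, E-cad, Nanog, Oct-4, Bax and BcL-2 was measured by qRT-PCR against vehicle-treated control cells.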

[22] = test system: CAL-27; experiment: Induction of apoptosis in human CAL-27 cells assessed as downregulation of vimentin gene expression at 42 uM by qRT-PCR analysis; assay type: functional, cell-based; procedure, shortened: as §4
[23] = test system: CAL-27; experiment: Induction of apoptosis in human CAL-27 cells assessed as downregulation of Oct-4 gene expression at 21 uM by qRT-PCR analysis; assay type: functional, cell-based; procedure, shortened: as §4
[24] = test system: CAL-27; experiment: Induction of apoptosis in human CAL-27 cells assessed as downregulation of Oct-4 gene expression at 42 uM by qRT-PCR analysis; assay type: functional, cell-based; procedure, shortened: as §4
[25] = test system: CAL-27; experiment: Induction of apoptosis in human CAL-27 cells assessed as downregulation of Nanog gene expression at 21 uM by qRT-PCR analysis; assay type: functional, cell-based; procedure, shortened: as §4
[26] = test system: CAL-27; experiment: Induction of apoptosis in human CAL-27 cells assessed as downregulation of Nanog gene expression at 42 uM by qRT-PCR analysis; assay type: functional, cell-based; procedure, shortened: as §4
[27] = test system: CAL-27; experiment: Induction of apoptosis in human CAL-27 cells assessed as downregulation of BcL-2 gene expression at 21 uM by qRT-PCR analysis; assay type: functional, cell-based; procedure, shortened: as §4
[28] = test system: CAL-27; experiment: Induction of apoptosis in human CAL-27 cells assessed as downregulation of BcL-2 gene expression at 42 uM by qRT-PCR analysis; assay type: functional, cell-based; procedure, shortened: as §4
[29] = test system: CAL-27; experiment: Induction of apoptosis in human CAL-27 cells assessed as upregulation of Bax gene expression at 21 uM by qRT-PCR analysis; assay type: functional, cell-based
Procedure, shortened: (§5)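 CAL27 cells were treated with test agents at different concentrations. Relative mRNA levels of vimentin, E-cad, Nanog, Oct-4, Bax and Bcl-2 were then quantified by qRT-PCR as apoptosis, EMT and stemness markers.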

[30] = test system: CAL-27; experiment: Induction of apoptosis in human CAL-27 cells assessed as upregulation of Bax gene expression at 42 uM by qRT-PCR analysis; assay type: functional, cell-based; procedure, shortened: as §5
[31] = test system: CAL-27; experiment: Induction of apoptosis in human CAL-27 cells assessed as upregulation of E-cad gene expression at 21 uM by qRT-PCR analysis; assay type: functional, cell-based; procedure, shortened: as §5
[32] = test system: CAL-27; experiment: Induction of apoptosis in human CAL-27 cells assessed as upregulation of E-cad gene expression at 42 uM by qRT-PCR analysis; assay type: functional, cell-based; procedure, shortened: as §5

## COc1c(O)c(CN2CCN(S(=O)(=O)c3ccc(I)cc3)CC2)c2c(c1O)C1O[C@H](CO)[C@@H](O)[C@H](O)C1OC2=O (some centres not stated)
[1]
  IC50: > 100 µM
[2]
  IC50: 41.6 µM
[3]
  IC50: > 100 µM
[4]
  IC50: > 100 µM
[5]
  IC50: > 100 µM
[6]
  IC50: > 100 µM
[7]
  Activity: 83.3%
[8]
  Activity: 83.7%
[9]
  Activity: 3.5%
[10]
  Activity: 1.9%
[11]
  Activity: 12.6%
[12]
  Activity: 11.5%
[13]
  Activity: 97.1%
[14]
  Activity: 1.1%
[15]
  Activity: 0.7%
[16]
  Activity: 1.1%
[17]
  Activity: 94.6%
[18]
  Activity: 1.7%
[19]
  Activity: 1.7%
[20]
  Activity: 2%
[21]
  Activity: Active
[22]
  Activity: Active
[23]
  Activity: Active
[24]
  Activity: Active
[25]
  Activity: Active
[26]
  Activity: Active
[27]
  Activity: Active
[28]
  Activity: Active
[29]
  Activity: Active
[30]
  Activity: Active
[31]
  Activity: Active
[32]
  Activity: Active
